Reference: ChEMBL document CHEMBL4390664, “3,5-Diaryl-1H-pyrazolo[3,4-b]pyridines as potent tubulin polymerization inhibitors: Rational design, synthesis and biological evaluation” (Eur J Med Chem, 2019)
Calls of active or inactive are those of the source. No cut-off for these calls is given here.

Experiments:
SGC-7901 [1] = experiment: Antiproliferative activity against human SGC7901 cells assessed as reduction in cell growth incubated for 72 hrs by MTT assay; assay type: functional, cell-based; settings: SGC-7901, 72 h
A549 = experiment: Antiproliferative activity against human A549 cells assessed as reduction in cell growth incubated for 72 hrs by MTT assay; assay type: functional, cell-based; settings: A549, 72 h
HeLa = experiment: Antiproliferative activity against human HeLa cells assessed as reduction in cell growth incubated for 72 hrs by MTT assay; assay type: functional, cell-based
L929 = experiment: Cytotoxicity against mouse L929 cells assessed as reduction in cell growth incubated for 72 hrs by MTT assay; assay type: cell-based; settings: L929, 72 h
SGC-7901 [2] = experiment: Induction of morphological changes in human SGC7901 cells assessed as destruction of cytoskeleton at 36 nM incubated for 24 hrs by immunofluorescence assay; assay type: functional, cell-based
How it was run: (§1)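 SGC-7901 cells were exposed to compound at 26 or 36 nM for 24 h, then immunostained. Microtubules and unassembled tubulin were stained green and nuclei blue. Microtubule network and cell morphology were examined by fluorescence imaging.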

SGC-7901 [3] = experiment: Induction of morphological changes in human SGC7901 cells assessed as cell rounding at 36 nM incubated for 24 hrs by immunofluorescence assay; assay type: functional, cell-based; how it was run: as §1
SGC-7901 [4] = experiment: Induction of morphological changes in human SGC7901 cells assessed as formation of multinucleated cells at 36 nM incubated for 24 hrs by immunofluorescence assay; assay type: functional, cell-based; how it was run: as §1
SGC-7901 [5] = experiment: Cell cycle arrest in human SGC7901 cells assessed as decrease of G1 cell population at 36 nM incubated for 0 to 72 hrs by flow cytometry analysis; assay type: functional, cell-based
SGC-7901 [6] = experiment: Cell cycle arrest in human SGC7901 cells assessed as increase of G2/M cell population at 36 nM incubated for 0 to 72 hrs by flow cytometry analysis; assay type: functional, cell-based
SGC-7901 [7] = experiment: Induction of multinucleated cell formation in human SGC7901 cells at 36 nM incubated for 0 to 72 hrs by flow cytometry analysis; assay type: functional, cell-based
Tubulin (Sus scrofa) [8] = target: T1, Tubulin (Sus scrofa) (UniProt P02554+P02550); experiment: Inhibition of porcine brain tubulin polymerization at 10 uM measured at 1 min intervals for 80 mins by fluorimetry
T1 sequence (P02550 whole entry, looked up): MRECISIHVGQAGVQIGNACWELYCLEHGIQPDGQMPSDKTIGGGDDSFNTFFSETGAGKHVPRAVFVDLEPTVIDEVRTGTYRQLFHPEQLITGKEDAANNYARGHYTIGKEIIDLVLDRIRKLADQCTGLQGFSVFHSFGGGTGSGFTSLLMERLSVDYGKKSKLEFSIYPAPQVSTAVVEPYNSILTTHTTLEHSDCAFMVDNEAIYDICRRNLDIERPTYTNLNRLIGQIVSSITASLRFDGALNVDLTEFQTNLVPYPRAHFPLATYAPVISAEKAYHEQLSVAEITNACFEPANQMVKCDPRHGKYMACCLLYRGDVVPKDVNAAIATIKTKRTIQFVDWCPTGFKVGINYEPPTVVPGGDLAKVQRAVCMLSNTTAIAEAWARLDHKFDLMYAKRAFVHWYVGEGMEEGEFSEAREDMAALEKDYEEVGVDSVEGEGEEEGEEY
T1 sequence (P02554 whole entry, looked up): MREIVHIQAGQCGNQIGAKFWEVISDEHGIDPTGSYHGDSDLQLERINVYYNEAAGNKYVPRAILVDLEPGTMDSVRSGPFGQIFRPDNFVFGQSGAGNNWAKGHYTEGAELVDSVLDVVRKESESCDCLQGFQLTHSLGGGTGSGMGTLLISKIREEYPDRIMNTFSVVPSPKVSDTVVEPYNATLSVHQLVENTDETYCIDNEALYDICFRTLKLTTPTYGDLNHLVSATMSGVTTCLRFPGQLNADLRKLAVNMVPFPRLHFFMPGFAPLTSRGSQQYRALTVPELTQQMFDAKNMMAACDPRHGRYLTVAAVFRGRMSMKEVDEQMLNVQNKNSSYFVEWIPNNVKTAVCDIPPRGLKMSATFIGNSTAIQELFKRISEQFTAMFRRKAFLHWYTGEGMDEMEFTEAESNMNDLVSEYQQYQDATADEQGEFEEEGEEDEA

SGC-7901 [9] = experiment: Induction of morphological changes in human SGC7901 cells assessed as destruction of cytoskeleton at 26 nM incubated for 24 hrs by immunofluorescence assay; assay type: functional, cell-based; how it was run: as §1
SGC-7901 [10] = experiment: Induction of morphological changes in human SGC7901 cells assessed as cell rounding at 26 nM incubated for 24 hrs by immunofluorescence assay; assay type: functional, cell-based; how it was run: as §1
SGC-7901 [11] = experiment: Induction of morphological changes in human SGC7901 cells assessed as formation of multinucleated cells at 26 nM incubated for 24 hrs by immunofluorescence assay; assay type: functional, cell-based; how it was run: as §1
SGC-7901 [12] = experiment: Cell cycle arrest in human SGC7901 cells assessed as accumulation of G2/M cell population at 26 nM incubated for 12 hrs by flow cytometry analysis (reference value: 24.47%); assay type: functional
Tubulin (Sus scrofa) [13] = target: T1, Tubulin (Sus scrofa); experiment: Inhibition of porcine brain tubulin polymerization measured at 1 min intervals for 80 mins by fluorimetry
Tubulin (Sus scrofa) [14] = target: T1, Tubulin (Sus scrofa); experiment: Inhibition of porcine brain tubulin polymerization at 12.5 to 100 uM measured at 1 min intervals for 80 mins by fluorimetry

Row | IC50 (SGC-7901 [1]) | IC50 (A549) | IC50 (HeLa) | Structure (SMILES) | also measured
1 | > 30 µM | > 30 µM | > 30 µM | COc1ccc(-c2n[nH]c3ncc(-c4ccc(C)cc4N)cc23)cc1 | –
2 | > 30 µM | > 30 µM | > 30 µM | COc1ccc(-c2n[nH]c3ncc(-c4ccc(C)cc4)cc23)cc1 | –
3 | 20.2 µM | 17.4 µM | 10.9 µM | COc1cc(-c2n[nH]c3ncc(-c4ccc(Br)cc4)cc23)cc(OC)c1OC | –
4 | > 30 µM | > 30 µM | > 30 µM | COc1ccc(-c2n[nH]c3ncc(-c4ccc(C)cc4N)cc23)cc1OC | –
5 | 0.62 µM | 4.43 µM | 0.38 µM | COc1cc(-c2n[nH]c3ncc(-c4cc(C)ccc4N)cc23)cc(OC)c1OC | –
6 | 3.76 µM | 4.27 µM | 1.67 µM | CNc1cc(F)ccc1-c1cnc2[nH]nc(-c3cc(OC)c(OC)c(OC)c3)c2c1 | –
7 | > 30 µM | > 30 µM | > 30 µM | COc1ccc(-c2n[nH]c3ncc(-c4ccc(C)cc4)cc23)cc1OC | –
8 | 9.51 µM | 10.2 µM | 4.93 µM | COc1ccc(N)c(-c2cnc3[nH]nc(-c4cc(OC)c(OC)c(OC)c4)c3c2)c1 | –
9 | 8.48 µM | 14 µM | 6.49 µM | CNc1cc(Cl)ccc1-c1cnc2[nH]nc(-c3cc(OC)c(OC)c(OC)c3)c2c1 | –
10 | 1.91 µM | 7.66 µM | 0.46 µM | COc1cccc(-c2cnc3[nH]nc(-c4cc(OC)c(OC)c(OC)c4)c3c2)c1 | –
11 | 0.018 µM | – | 0.024 µM | COc1cc(C(=O)c2csc(-c3ccccc3)n2)cc(OC)c1OC | IC50 (L929): 25.8 µM; Activity (SGC-7901 [2]): Active; Activity (SGC-7901 [3]): Active; Activity (SGC-7901 [4]): Active; Activity (SGC-7901 [5]): Active; Activity (SGC-7901 [6]): Active; Activity (SGC-7901 [7]): Active; inhibition (Tubulin (Sus scrofa) [8]): Active
12 | 6.31 µM | 9.25 µM | 3.84 µM | CNc1cc(C)ccc1-c1cnc2[nH]nc(-c3cc(OC)c(OC)c(OC)c3)c2c1 | –
13 | 0.037 µM | 0.65 µM | 0.057 µM | COc1cc(-c2n[nH]c3ncc(-c4ccccc4)cc23)cc(OC)c1OC | –
14 | 2.31 µM | > 30 µM | 0.89 µM | COc1cc(-c2n[nH]c3ncc(-c4ccc(F)cc4)cc23)cc(OC)c1OC | –
15 | 5.52 µM | 8.47 µM | 2.61 µM | COc1cc(-c2n[nH]c3ncc(-c4ccc(Br)cc4N)cc23)cc(OC)c1OC | –
16 | 0.23 µM | 7.83 µM | 0.16 µM | COc1cc(-c2n[nH]c3ncc(-c4ccc(C)cc4N)cc23)cc(OC)c1OC | –
17 | 0.4 µM | 1.31 µM | 0.081 µM | COc1cc(-c2n[nH]c3ncc(-c4ccc(F)cc4N)cc23)cc(OC)c1OC | –
18 | 0.051 µM | > 30 µM | 0.086 µM | COc1cc(-c2n[nH]c3ncc(-c4cccc(C)c4)cc23)cc(OC)c1OC | –
19 | 4.37 µM | 1.42 µM | 2.55 µM | COc1cc(-c2n[nH]c3ncc(-c4ccccc4N)cc23)cc(OC)c1OC | –
20 | 0.13 µM | > 30 µM | 0.28 µM | COc1ccc(-c2cnc3[nH]nc(-c4cc(OC)c(OC)c(OC)c4)c3c2)cc1 | –
21 | 3.73 µM | 5.36 µM | 1.44 µM | COc1ccc(-c2cnc3[nH]nc(-c4cc(OC)c(OC)c(OC)c4)c3c2)c(N)c1 | –
22 | 0.58 µM | 3.24 µM | 0.36 µM | COc1cc(-c2n[nH]c3ncc(-c4ccc(Cl)cc4N)cc23)cc(OC)c1OC | –
23 | 4.82 µM | 14.6 µM | 0.87 µM | COc1cc(-c2n[nH]c3ncc(-c4ccc(Cl)cc4)cc23)cc(OC)c1OC | –
24 | 0.013 µM | 0.082 µM | 0.045 µM | COc1cc(-c2n[nH]c3ncc(-c4ccc(C)cc4)cc23)cc(OC)c1OC | IC50 (L929): 37.5 µM; Activity (SGC-7901 [9]): Active; Activity (SGC-7901 [10]): Active; Activity (SGC-7901 [11]): Active; Activity (SGC-7901 [12]): 59.62%; inhibition (Tubulin (Sus scrofa) [13]): Dose-dependent effect; inhibition (Tubulin (Sus scrofa) [14]): Active
